Laboratory results from ChEMBL document CHEMBL2321821, “Inhibition of the β-carbonic anhydrases from Mycobacterium tuberculosis with C-cinnamoyl glycosides: identification of the first inhibitor with anti-mycobacterial activity” (Bioorg Med Chem Lett, 2013).
pKi: −log10 of the molar value. ≈ marks a conversion by molar mass, not a printed value. Calls of active or inactive are those of the source. No cut-off for these calls is given here.

How the values were obtained:
[1] = tested on: Mycobacterium tuberculosis; experiment: Antimicrobial activity against Mycobacterium tuberculosis H37Rv assessed as growth inhibition at 50 ug/ml after 7 days by serial twofold dilution method; assay type: functional, organism-based
Method in brief: (§1)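 Broth microdilution against H37Rv in Middlebrook 7H9-ADS-G, with 0.05% Tween 80. Compounds from DMSO stock (10 mg/ml), twofold serial dilution on plate. Inoculum is a 1/25 dilution of a mid-log suspension (McFarland 1.0), ~10⁶ CFU per well. Rifampicin control; growth and sterility controls. Incubated 37 °C for 7 days. Growth read visually by turbidity; run in duplicate.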

[2] = Inhibition of Mycobacterium tuberculosis Rv3588c beta-carbonic anhydrase by stopped flow assay
Method in brief: (§2)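 Recombinant mtCA enzyme. CO2 hydration was followed by stopped-flow with phenol red indicator (0.02 mM) read at 557 nm, in 20 mM Hepes pH 7.5 with 20 mM Na2SO4, over 10–100 s. CO2 was 1.7–17 mM. Inhibitor was diluted in water and preincubated with enzyme 15 min at room temperature. Uncatalyzed rate subtracted; three determinations.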

[3] = tested on: Mycobacterium tuberculosis; experiment: Antimicrobial activity against Mycobacterium tuberculosis H37Rv assessed as growth inhibition at < /= 25 ug/ml after 7 days by serial twofold dilution method; assay type: functional, organism-based; method in brief: as §1
[4] = Inhibition of Mycobacterium tuberculosis Rv3273 beta-carbonic anhydrase by stopped flow assay; method in brief: as §2
[5] = tested on: Mycobacterium tuberculosis; experiment: Antimicrobial activity against Mycobacterium tuberculosis H37Rv assessed as growth inhibition at 100 ug/ml after 7 days by serial twofold dilution method; assay type: functional, organism-based; method in brief: as §1
[6] = tested on: Mycobacterium tuberculosis; experiment: Antimicrobial activity against Mycobacterium tuberculosis H37Rv after 30 days; assay type: functional
Method in brief: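 M. tuberculosis H37Rv, fresh culture, ~1 × 10³ CFU plated onto solid Middlebrook 7H11 with ADS (1/10 v/v) and glycerol (1% v/v). Compound added to molten medium in wells at chosen concentrations. Incubated 37 °C for 30 days, then inspected visually. MIC99.9% taken as the concentration giving 99.9% reduction in cell counts.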

[7] = Inhibition of Mycobacterium tuberculosis Rv1284 beta-carbonic anhydrase by stopped flow assay; method in brief: as §2

Compound	growth inhibition (GI) [1]	pKi [2]	growth inhibition (GI) [3]	pKi [4]	growth inhibition (GI) [5]	MIC [6] [µg/mL]	pKi [7]
O=C(/C=C/c1cccc(O)c1)C[C@@H]1O[C@H](CO)[C@H](O)[C@H](O)[C@H]1O	Active	6.29	inactive	5.49	Active	100 (≈ 308 µM)	5.94
O=C(/C=C/c1cccc(O)c1)C[C@@H]1O[C@H](CO)[C@@H](O)[C@H](O)[C@H]1O	inactive	6.62	inactive	5.21	inactive		6.85
CC(=O)OC[C@H]1O[C@@H](CC(=O)/C=C/c2cccc(O)c2)[C@H](OC(C)=O)[C@@H](OC(C)=O)[C@@H]1OC(C)=O	Active	6.19	inactive	4.72	Active	3.12 (≈ 6.35 µM)	5.68
Oc1ccccc1 [PHENOL]				4.10			4.19
O=C(/C=C/c1ccc(O)cc1)C[C@@H]1O[C@H](CO)[C@@H](O)[C@H](O)[C@H]1O	Active	6.89	inactive	5.38	Active		6.03
O=C(/C=C/c1ccc(O)cc1)C[C@@H]1O[C@H](CO)[C@H](O)[C@H](O)[C@H]1O	inactive	6.03	inactive	5.38	inactive		5.35
CC(=O)OC[C@H]1O[C@@H](CC(=O)/C=C/c2cccc(O)c2)[C@H](OC(C)=O)[C@@H](OC(C)=O)[C@H]1OC(C)=O	inactive	6.06	inactive	4.81	inactive		5.42
CC(=O)OC[C@H]1O[C@@H](CC(=O)/C=C/c2ccc(O)cc2)[C@H](OC(C)=O)[C@@H](OC(C)=O)[C@H]1OC(C)=O	inactive	5.94	inactive	4.92	inactive		5.35
CC(=O)OC[C@H]1O[C@@H](CC(=O)/C=C/c2ccc(O)cc2)[C@H](OC(C)=O)[C@@H](OC(C)=O)[C@@H]1OC(C)=O	Active	6.46	inactive	4.88	Active	> 100	5.54
